Results: ChEMBL document CHEMBL1142853 (Bioorg Med Chem Lett, 2005)
pEC50, pKi: −log10 of the molar value.

Tests used:
[1] = molecular target: T1, 5-hydroxytryptamine receptor 2C (Homo sapiens) (UniProt P28335); assay: Antagonistic activity against accumulation of [3H]inositol phosphate in cells stably expressing human 5-hydroxytryptamine 2C receptor determined by phosphoinositide hydrolysis assay; type: functional; conditions: filed as antagonist
T1 sequence (whole entry): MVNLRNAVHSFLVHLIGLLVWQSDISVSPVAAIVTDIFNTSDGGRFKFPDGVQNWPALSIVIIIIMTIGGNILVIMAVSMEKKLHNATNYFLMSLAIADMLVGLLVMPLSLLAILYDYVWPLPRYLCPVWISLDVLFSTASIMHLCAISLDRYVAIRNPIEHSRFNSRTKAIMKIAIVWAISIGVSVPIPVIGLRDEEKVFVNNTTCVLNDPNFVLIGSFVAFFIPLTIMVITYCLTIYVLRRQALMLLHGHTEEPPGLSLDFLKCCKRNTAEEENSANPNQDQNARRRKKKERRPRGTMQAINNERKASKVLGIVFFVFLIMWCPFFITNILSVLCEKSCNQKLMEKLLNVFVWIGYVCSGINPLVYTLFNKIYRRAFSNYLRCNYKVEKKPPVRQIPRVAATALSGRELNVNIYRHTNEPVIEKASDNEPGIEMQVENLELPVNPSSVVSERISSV
In short: (§1)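 Phosphoinositide hydrolysis assay with human receptors, 5-HT2A and 5-HT2C expressed stably and 5-HT2B transiently. Cells were loaded overnight with [3H]inositol (15 Ci/mmol; 1 mCi/mL as supplied) in inositol-free DMEM without serum.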

[2] = molecular target: T2, 5-hydroxytryptamine receptor 2A (Homo sapiens, UniProt P28223); assay: Inhibition constant against human 5-hydroxytryptamine 2A receptor using [3H]ketanserin as radioligand with the compound (10 uM) dissolved in DMSO
T2 sequence (P28223 whole entry): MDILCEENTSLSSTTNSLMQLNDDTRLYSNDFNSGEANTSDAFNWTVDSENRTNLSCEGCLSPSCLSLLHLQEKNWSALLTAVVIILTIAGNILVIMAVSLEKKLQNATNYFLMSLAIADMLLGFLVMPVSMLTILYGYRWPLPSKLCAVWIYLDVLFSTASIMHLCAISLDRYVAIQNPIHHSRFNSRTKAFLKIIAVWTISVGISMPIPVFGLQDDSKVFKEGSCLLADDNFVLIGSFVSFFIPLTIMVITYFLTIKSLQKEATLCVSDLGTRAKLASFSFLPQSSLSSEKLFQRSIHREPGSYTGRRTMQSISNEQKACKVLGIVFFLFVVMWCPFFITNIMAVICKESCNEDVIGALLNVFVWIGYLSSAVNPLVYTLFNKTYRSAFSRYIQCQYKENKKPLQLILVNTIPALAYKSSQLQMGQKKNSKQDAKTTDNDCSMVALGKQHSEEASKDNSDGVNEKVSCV
In short: (§2)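 Competition binding with [3H]ketanserin (5-HT2A), [3H]mesulergine (5-HT2C) or [3H]LSD (5-HT2B) on receptor preparations. Compounds in 10% DMSO were first screened at a single concentration as duplicate determinations, each run in duplicate. Compounds giving >50% inhibition of specific binding were then tested in duplicate from 1 to 100,000 nM. Ki is the mean ± SD of computer-derived estimates, N = 4.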

[3] = molecular target: T3, 5-hydroxytryptamine receptor 2C (Homo sapiens, UniProt P28335); assay: Inhibition constant against human 5-hydroxytryptamine 2C receptor [VGI isoforms] using [3H]mesulergine as radioligand with the compound (10 uM) dissolved in DMSO; in short: as §2
T3 sequence (P28335 whole entry): T1 sequence (whole entry)

[4] = molecular target: T3, 5-hydroxytryptamine receptor 2C; assay: Inhibition constant against human 5-hydroxytryptamine 2C receptor [INI isoforms] using [3H]mesulergine as radioligand with the compound (10 uM) dissolved in DMSO; in short: as §2
[5] = molecular target: T4, 5-hydroxytryptamine receptor 2B (Homo sapiens, UniProt P41595); assay: Inhibition constant against human 5-hydroxytryptamine 2B receptor using [3H]LSD as radioligand with the compound (10 uM) dissolved in DMSO; in short: as §2
T4 sequence (P41595 whole entry): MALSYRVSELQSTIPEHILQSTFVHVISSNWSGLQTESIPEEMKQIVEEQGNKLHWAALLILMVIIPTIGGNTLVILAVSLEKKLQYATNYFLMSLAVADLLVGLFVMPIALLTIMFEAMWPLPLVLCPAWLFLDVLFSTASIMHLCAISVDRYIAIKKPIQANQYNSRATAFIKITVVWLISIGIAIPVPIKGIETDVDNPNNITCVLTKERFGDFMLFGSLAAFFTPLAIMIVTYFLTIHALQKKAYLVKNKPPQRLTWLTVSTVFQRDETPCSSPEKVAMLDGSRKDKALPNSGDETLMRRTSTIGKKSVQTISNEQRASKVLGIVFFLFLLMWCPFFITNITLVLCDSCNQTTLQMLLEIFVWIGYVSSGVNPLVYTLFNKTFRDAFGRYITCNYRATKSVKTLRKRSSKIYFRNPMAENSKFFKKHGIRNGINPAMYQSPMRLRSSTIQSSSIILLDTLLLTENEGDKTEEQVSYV

[6] = molecular target: T5, 5-hydroxytryptamine receptor 2C (Rattus norvegicus, UniProt P08909); assay: Inhibition constant against rat 5-hydroxytryptamine 2C receptor using [3H]mesulergine as radioligand with the compound (10 uM) dissolved in DMSO; in short: as §2
T5 sequence (P08909 whole entry): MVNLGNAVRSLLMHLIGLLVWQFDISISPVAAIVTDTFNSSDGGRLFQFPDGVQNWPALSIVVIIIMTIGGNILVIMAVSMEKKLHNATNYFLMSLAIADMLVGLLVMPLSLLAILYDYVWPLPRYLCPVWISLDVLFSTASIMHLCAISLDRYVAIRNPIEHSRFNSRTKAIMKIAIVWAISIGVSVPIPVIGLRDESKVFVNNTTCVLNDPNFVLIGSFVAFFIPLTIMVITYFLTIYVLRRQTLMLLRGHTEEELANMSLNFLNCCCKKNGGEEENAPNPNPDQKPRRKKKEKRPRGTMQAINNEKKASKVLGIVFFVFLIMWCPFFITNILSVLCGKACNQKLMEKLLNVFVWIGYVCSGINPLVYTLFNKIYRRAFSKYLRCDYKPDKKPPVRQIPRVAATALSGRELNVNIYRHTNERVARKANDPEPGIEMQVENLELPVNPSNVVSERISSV

[7] = molecular target: 5-hydroxytryptamine receptor 2A (Rattus norvegicus, UniProt P14842); assay: Inhibition constant against rat 5-hydroxytryptamine 2A receptor using [3H]ketanserin as radioligand with the compound (10 uM) dissolved in DMSO; in short: as §2
Sequence of 5-hydroxytryptamine receptor 2A (Rattus norvegicus, UniProt P14842) (P14842 whole entry): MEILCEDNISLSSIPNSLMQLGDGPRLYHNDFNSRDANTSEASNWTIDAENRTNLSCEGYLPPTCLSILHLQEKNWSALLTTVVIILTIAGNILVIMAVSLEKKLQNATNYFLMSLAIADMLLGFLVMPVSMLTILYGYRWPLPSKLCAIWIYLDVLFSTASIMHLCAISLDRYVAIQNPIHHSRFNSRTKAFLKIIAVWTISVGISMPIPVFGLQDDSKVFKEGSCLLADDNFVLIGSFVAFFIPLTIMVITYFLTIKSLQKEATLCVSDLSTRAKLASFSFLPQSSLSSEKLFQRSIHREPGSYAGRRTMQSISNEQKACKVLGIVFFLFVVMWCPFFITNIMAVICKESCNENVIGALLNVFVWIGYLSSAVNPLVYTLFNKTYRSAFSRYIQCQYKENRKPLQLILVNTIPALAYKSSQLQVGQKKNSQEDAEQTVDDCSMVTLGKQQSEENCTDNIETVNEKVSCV

[8] = molecular target: T2, 5-hydroxytryptamine receptor 2A; assay: Antagonistic activity against accumulation of [3H]-inositol phosphate in cells stably expressing human 5-hydroxytryptamine 2A receptor determined by phosphoinositide hydrolysis assay; type: functional; conditions: filed as antagonist; in short: as §1
[9] = molecular target: T4, 5-hydroxytryptamine receptor 2B; assay: Antagonistic activity against accumulation of [3H]inositol phosphate in cells transiently expressing human 5-hydroxytryptamine 2B receptor determined by phosphoinositide hydrolysis assay; type: functional; conditions: filed as antagonist; in short: as §1
[10] = molecular target: T2, 5-hydroxytryptamine receptor 2A; assay: Effective concentration required for accumulation of [3H]inositol phosphate in cells stably expressing human 5-hydroxytryptamine 2A receptor determined by phosphoinositide hydrolysis assay; type: functional
In short: (§3)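 Phosphoinositide hydrolysis measured in cells expressing human 5-HT2A (stable) or 5-HT2B (transient) receptors, loaded overnight with [3H]inositol (15 Ci/mmol; 1 mCi/mL as supplied) in serum-free, inositol-free DMEM. Where SD is given, N ≥ 3.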

[11] = molecular target: T3, 5-hydroxytryptamine receptor 2C; assay: Effective concentration required for accumulation of [3H]inositol phosphate in cells stably expressing human 5-hydroxytryptamine 2C receptor determined by phosphoinositide hydrolysis assay; type: functional
[12] = molecular target: T4, 5-hydroxytryptamine receptor 2B; assay: Effective concentration required for accumulation of [3H]inositol phosphate in cells transiently expressing human 5-hydroxytryptamine 2B receptor determined by phosphoinositide hydrolysis assay; type: functional; in short: as §3

Row | SMILES | Activity [1] | pKi [2] | pKi [3] | pKi [4] | pKi [5] | pKi [6] | pKi [7] | Activity [8] | Activity [9] | pEC50 [10] | pEC50 [11] | pEC50 [12]
1 | CCCCn1cc(CCN(C)C)c2c(OP(=O)(O)O)cccc21 | Antagonist | 5.52 | 6.68 | 7.14 | 6.77 | 5.24 | < 5.00 | Antagonist | Antagonist |  |  | 
2 | CN(C)CCc1c[nH]c2cc(O)ccc12 |  | 5.12 | 5.17 | < 5.00 | 5.20 | 4.72 | < 5.00 |  |  |  |  | 
3 | Oc1cccc2[nH]cc(CCN3CCCc4ccccc43)c12 |  |  |  | 6.33 | 5.25 | 5.84 | 5.08 |  |  |  |  | 
4 | Cc1[nH]c2cccc(O)c2c1CCN(C)C |  | 6.91 | 6.27 |  |  | 5.89 | 5.77 |  |  |  |  | 
5 | CN(C)CCc1c[nH]c2cccc(F)c12 |  | 6.47 | 7.08 | 7.09 | 8.08 | 6.44 | 6.00 |  |  | 6.02 | 7.00 | 5.93
6 | CN(C)CCc1c[nH]c2cccc(OP(=O)(O)O)c12 [PSILOCYBIN] |  |  |  |  |  |  |  |  |  | 5.46 | 6.30 | 
7 | CN(C)CCn1ccc2c(O)cccc21 |  |  | 5.38 | 5.66 |  | 5.03 | < 5.00 |  |  |  |  | 
8 | CN(C)Cc1c[nH]c2cccc(O)c12 | Antagonist | 6.03 | 7.90 | 7.62 | 5.91 | 7.31 | 6.08 | Antagonist | Antagonist |  |  | 
9 | Oc1cccc2[nH]cc(CCN3CCCC3)c12 |  | 6.37 | 5.75 | 6.56 | 6.37 |  |  |  |  |  |  | 
10 | CN(C)Cc1cn(C)c2cccc(O)c12 |  | 6.30 | 6.90 | 7.06 | 5.91 |  |  |  |  |  |  | 
11 | CN1CCN(CCc2c[nH]c3cccc(O)c23)CC1 |  | 5.01 |  | 6.99 | 6.94 | < 5.00 | 5.16 |  |  |  |  | 
12 | CN(C)CCc1cn(C)c2cccc(OP(=O)(O)O)c12 |  | < 5.00 | 6.27 | < 5.00 | 5.26 | < 5.00 | < 5.00 |  |  |  |  | 
13 | CN(C)CCCc1c[nH]c2cccc(O)c12 |  | 6.23 | 7.08 | 5.95 | 7.01 |  |  |  |  |  |  | 
14 | CN(C)CCc1cn(C)c2cccc(O)c12 |  | 6.05 | 7.48 | 8.15 | 7.42 | 7.32 | 6.23 |  |  | 6.20 | 7.92 | 
15 | CC(Cc1c[nH]c2cccc(O)c12)N(C)C (centres undefined) |  | 6.01 |  | 6.90 | 6.13 |  |  |  |  |  |  | 
16 | CCCCn1cc(CCN(C)C)c2c(O)cccc21 |  | 6.51 | 7.85 | 8.36 | 8.24 | 7.80 | 6.70 |  |  | 7.49 | 6.23 | 
